A selection: hits, their analogues and other compounds. The true share with any hit is near 2%.
VLA-4 inh: inhibition in human VLA-4 binding assay, primary screen, VLA-4 allosteric modulator project, MLPCN library, flow cytometry, VLA-4 expressing cells | ligand binding flow cytometry | inhibition, % (about 7 µM as worked out from the volumes in the protocol) | 330,000 tested, 0.2% active | AID 2557, 2010; in the data active = inhibition above about 50%
MT1-MMP act inh: blockers of MT1-MMP proenzyme processing, primary screen, HT1080 RFP-PRO-GFP cells, GFP/RFP fluorescence; Matrix metalloproteinase-14 (Homo sapiens), P50281; GFP/RFP ratio change, % at 20 µM; GFP/RFP ratio fluorescence, overnight; percent of plate control window, DMSO zero; 360,000 tested, 0.061% active; AID 651647, 2012;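 active = GFP/RFP ratio change of at least 30% with cell ATP level not reduced by more than half and red fluorescence within 50% of control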
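Assay system: HT1080 cells carrying an RFP-PRO-GFP reporter | Dosing: Single dose of 20 µM compound, 1% DMSO final | Incubation: Cells overnight before dosing, compound overnight, 37 °C, 5% CO2 | Evaluation: GFP/RFP fluorescence ratio | Control set: DMSO and RFP-L50D-GFP cell wells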
ABCB6 inh MLPCN: ABCB6 transporter inhibitors, primary screen, K562-ABCB6 cells, flow cytometry, MLPCN library; 360,000 tested, 0.19% active; K562-ABCB6 porphyrin accumulation, 1 h; stronger effect = lower value; AID 602162, 2011; fluorescence ratio to DMSO, % at 10 µM;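 active = fluorescence ratio to DMSO below 75%, the collection mean minus 3 SD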;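 also: signal is porphyrin accumulated inside mitochondria; lower ratio means ABCB6 inhibition with less porphyrin fluorescence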
DAGLB inh: DAGLB lipase inhibitors, primary screen, biochemical, fluorescence, HTS; 340,000 tested, 0.059% active; AID 504411, 2011; HEK293T DAGLB membrane lysate, EnzChek fluorogenic substrate; Diacylglycerol lipase-beta (Homo sapiens), Q8NCG7; inhibition, % at 5.17 µM; in the data active = inhibition above about 34%
FGF22 binding: binders of human FGF22 protein, primary screen, FGF22 synaptogenesis inhibitor project, biophysical, thermal shift, single point; AID 651658, 2012; activity (Tm shift, normalised), % at 9.99 µM; recombinant FGF22 thermal shift, SYPRO orange fluorescence; percent of sucrose octasulfate shift, DMSO zero; 340,000 tested, 1.5% active;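 active = mean Tm shift, scaled 0 neutral to 100 positive control, at about 1.3% or above, every replicate too, limit read from the data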
Exocytosis inh: LAMP-1 surface exposure blockers, TALL-104 cells – cell-based, flow cytometry, MLPCN library, primary screen; 360,000 tested, 0.66% active; TALL-104 LAMP-1 surface exposure; cells stimulated with thapsigargin and PMA; AID 651702, 2012; inhibition, % at 10 µM;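 active = inhibition above about 55%, limit read from the data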
A number is an active result; . = inactive; ? = inconclusive; / = no result shown.

SMILES	VLA-4 inh	MT1-MMP act inh	ABCB6 inh MLPCN	DAGLB inh	FGF22 binding	Exocytosis inh
CC(=O)Nc1ccc(S(=O)(=O)N(C)c2ccccc2)cc1	.	.	.	.	/	.
Clc1cccc2c1Sc1ccccc1CC2N1CCNCC1 (centres undefined)	.	.	.	.	/	?
COc1ccc(NC(=O)N(C2CCCCC2)C(C)c2ccco2)c(OC)c1 (centres undefined)	.	.	.	.	/	.
Cc1ccccc1C(=O)Nc1ccc(C(=O)N/N=C/c2ccncc2)cc1	.	.	.	.	.	.
COc1ccc(S(=O)(=O)N2CCOCC2)cc1NC(=O)[C@@H]1CCCN1C(=O)c1cccs1	.	.	.	.	43	.
Cc1cc(C)c(C#N)c(N2CCN(Cc3ccc4c(c3)OCO4)CC2)n1	.	.	.	.	/	.
Nc1nccc(-c2cccs2)n1	.	.	.	.	43.4	.
COc1ccc(S(=O)(=O)N(CC(=O)O)c2ccccn2)cc1	.	.	.	.	/	.
O=C(C[C@@H]1CC[C@@H]2[C@H](COC[C@H](O)CN2C(=O)c2ccc(F)cc2)O1)Nc1ccc(-c2ccccc2)cc1	/	/	/	/	.	/
CC(=O)c1ccc(N(C(=O)c2ccco2)C(C(=O)NC2CCCC2)c2ccc(N3CCOCC3)cc2)cc1 (centres undefined)	.	.	.	.	44	.
CCCOc1c(OC)cccc1C1CC(=O)Nc2cc(OC)c(OC)c(OC)c21 (centres undefined)	.	.	.	.	/	.
O=C(N/N=C/C=C/c1ccccc1)c1cccs1	.	.	.	.	43	.
CCN(C(=O)CSc1nnc(NCc2ccccc2)s1)C1CCS(=O)(=O)C1 (centres undefined)	.	.	.	.	42.9	.
Cc1cc(C(F)(F)F)c2c(N)c(C(=O)NCc3ccc(Cl)cc3)sc2n1	/	.	.	/	43.4	.
CN(C)C(=O)C[C@H]1C[C@@H]2c3cc(NS(=O)(=O)c4ccccc4)ccc3O[C@@H]2[C@H](CO)O1	/	/	/	/	.	/
COc1ccccc1OCCNc1nc2c(c(=O)n(C)c(=O)n2C)n1C	.	.	.	.	/	.
COc1ccc(S(=O)(=O)N2CCCOC2CNC(=O)C(=O)NCCCn2ccnc2)cc1 (centres undefined)	.	.	.	.	44	.
O=C(/C=C1\NC2(CCCC2)Cc2ccccc21)N1CCOCC1	.	.	.	.	/	77
O=C1NCCN(Cc2ccc(Cl)c(F)c2)C1CC(=O)N1CCCO1 (centres undefined)	.	.	.	.	43.2	.
O=C1O/C(=C/c2ccccc2)c2ccccc21	.	.	.	.	.	.
COc1ccc(S(=O)(=O)N[C@H]2C=C[C@@H](CC(=O)NCCc3ccncc3)O[C@@H]2CO)cc1	/	/	/	/	.	/
CCS(=O)(=O)c1ccc(Sc2nncn2C)c([N+](=O)[O-])c1	.	.	.	.	.	.
Cc1ccc(NC(=O)C(OC(=O)c2ccc(O)cc2)c2ccccc2)cc1Cl (centres undefined)	.	.	.	.	78	.
Cc1ncc(CO)c(/C=N/NC(=S)Nc2ccc(Cl)c(Cl)c2)c1O	.	.	.	.	1.5	.
Cc1ccc2c(c1)/C(=C/c1ccccc1)C(=O)N2	.	.	.	.	.	.
SMILES	VLA-4 inh	MT1-MMP act inh	ABCB6 inh MLPCN	DAGLB inh	FGF22 binding	Exocytosis inh
O=C1NCCN(Cc2c(F)cccc2Cl)C1CC(=O)N1CCCO1 (centres undefined)	.	.	.	.	.	.
O=C(COC(=O)C1CCC(=O)N1)Nc1ccccc1Br (centres undefined)	.	.	.	.	43	.
COc1cccc(OCCNC(=O)CSc2ccc(C(F)(F)F)cc2[N+](=O)[O-])c1	.	.	.	.	/	.
Cc1cccc(NC(=O)CN2C(=O)S/C(=C\c3ccc(O)c([N+](=O)[O-])c3)C2=O)c1	.	.	.	.	44	.
CN(C)c1ccc(C(=O)c2ccc(O)cc2O)cc1	.	.	.	.	/	.
Cc1cc(OC(=O)c2c(Cl)cc(Cl)cc2Cl)nc(C)n1	.	.	.	.	/	.
COCC#Cc1cnc2c(c1)C(=O)N([C@@H](C)CO)C[C@H](C)[C@H](CN(C)C(=O)c1ccc(F)cc1)O2	/	/	/	/	.	/
O=C(CC1CC1)N1CC2(C1)[C@@H](c1ccccc1)[C@@H](CO)N2C(=O)c1cnccn1	/	/	/	/	.	/
Cc1oc(-c2cccc(Cl)c2)nc1CS(=O)(=O)CC(=O)NCc1ccco1	.	.	.	.	1.5	.
O=C1NC(=O)C2(Br)Nc3ccc(Br)cc3C(=O)C2N1 (centres undefined)	/	.	.	.	1.4	.
c1coc(C2=Nc3cccc4cccc(c34)N2)c1	.	.	.	.	.	.
CC1(C)CC(=O)C2=C(C1)N(CC1CCCO1)C(=O)C2(O)C(F)(F)F (centres undefined)	.	.	.	.	/	80
C[C@@H]1CN([C@H](C)CO)C(=O)c2cc(NS(=O)(=O)c3cccs3)ccc2O[C@H]1CN(C)C(=O)NC1CCCCC1	/	/	/	/	.	/
Cc1ccc(-c2nnc(SCC(N)=O)n2C)cc1	.	.	.	.	43	.
Cc1nc(CN2CCCCC2)cc(=O)[nH]1	.	.	.	.	43	.
C#CCOCCOCCOCCNc1nc(N2CCOCC2)nc(N2CCN(C(=O)[C@H](CCCN=C(N)N)n3cc(C(N)[C@@H](C)CC)nn3)CC2)n1 (some centres undefined)	.	.	.	.	15	.

From PubChem
